Converted amounts (≈) assume the structure as drawn. The source made the active and inactive calls. The calls are words filed in the database; no cut-off is given here.
Key:
[1] = biological target: T1, Scavenger receptor class B member 1 (Mus musculus, UniProt Q61009); test: Inhibition of mouse SR-BI isoform 1 expressed in CHO cells assessed as reduction in transfer of fluorescent lipid DiI from human HDL particles into cells by fluorescence assay; type: cell-based
T1 sequence (Q61009 whole entry): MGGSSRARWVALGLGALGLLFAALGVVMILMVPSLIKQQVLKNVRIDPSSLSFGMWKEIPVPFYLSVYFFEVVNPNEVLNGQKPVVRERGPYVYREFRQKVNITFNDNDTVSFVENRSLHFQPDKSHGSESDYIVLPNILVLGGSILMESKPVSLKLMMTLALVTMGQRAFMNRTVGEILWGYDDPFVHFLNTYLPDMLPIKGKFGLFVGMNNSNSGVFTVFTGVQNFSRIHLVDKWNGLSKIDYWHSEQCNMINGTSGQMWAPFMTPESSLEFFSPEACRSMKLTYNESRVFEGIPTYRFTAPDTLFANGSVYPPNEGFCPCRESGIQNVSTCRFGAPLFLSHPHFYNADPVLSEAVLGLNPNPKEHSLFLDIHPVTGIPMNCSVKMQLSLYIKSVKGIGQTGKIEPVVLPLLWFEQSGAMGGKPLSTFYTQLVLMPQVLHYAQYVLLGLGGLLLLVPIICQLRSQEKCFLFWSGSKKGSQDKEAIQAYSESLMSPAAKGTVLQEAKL
Method in brief: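 ldlA[mSR-BI] cells (CHO, lacking LDL receptor, overexpressing mouse SR-BI), 10,000 per well, plated overnight in F12K/5% FCS. Medium swapped to Ham's F12/0.5% fatty acid-free BSA/25 mM HEPES pH 7.4 with DiI-HDL at 10 μg protein/ml final. Compound pinned in, 3 h at 37 °C, then two PBS (+Ca/Mg) washes. Bottom-read fluorescence; normalized to DMSO and 1 μM BLT-1.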

CHO [2] = test: Cytotoxicity against CHO cells after 24 hrs; type: cell-based, Cricetulus griseus; details: chinese hamster
[3] = Aqueous solubility in PBS buffer with 1% DMSO at 100 uM incubated for 24 hrs by UPLC-MS method; type: physicochemical
Method in brief: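 Duplicate samples at 100 μM in PBS pH 7.4 with 1% DMSO, plus matching samples in 100% DMSO. Shaken 250 rpm for 24 h at room temperature. Quantified by UPLC-MS with SIR detection on a single quadrupole; PBS response fitted to a two-point calibration made from the DMSO samples.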

[4] = biological target: T1, Scavenger receptor class B member 1; test: Inhibition of mouse SR-BI isoform 1 expressed in CHO cells assessed as increase in binding of Alexa-488-labeled HDL particles to cells; type: cell-based
Method in brief: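 ldlA[mSR-BI] cells (LDL receptor-deficient CHO overexpressing mouse SR-BI), 10,000/well in Ham's F12K/5% FCS, grown overnight. Medium swapped for Ham's F12/0.5% fatty acid-free BSA/25 mM HEPES pH 7.4 containing 10 ug/mL Alexa 488-HDL (dye bound covalently to apolipoprotein). Compounds pinned in, 1 uM BLT-1 as positive control, 3 h at 37°C. Cells washed twice with PBS (+Ca/Mg), bottom-read fluorescence, normalised to DMSO and BLT-1 wells.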

CHO [5] = test: Inhibition of general receptor-mediated endocytosis in SR-BI isoform 1 expressing CHO cells assessed as effect on endocytosis of Alexa-594-labeled transferrin up to 35 uM; type: functional, cell-based; details: Cricetulus griseus
[6] = Stability in human plasma assessed as compound remaining at 5 uM after 5 hrs at 37 degC by UPLC-MS method; type: ADME, cell-free; details: read-out: Stability
Method in brief: (§1)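 Plasma (human or mouse) diluted 50/50 with PBS pH 7.4, compound at 5 μM (0.95% acetonitrile, 0.05% DMSO). Run in duplicate, shaken 250 rpm at 37 °C. Sampled at 0 and 5 h; analysed by UPLC-MS with SIR detection.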

[7] = Stability in mouse plasma assessed as compound remaining at 5 uM after 5 hrs at 37 degC by UPLC-MS method; type: ADME, cell-free; details: read-out: Stability; method in brief: as §1
[8] = Stability in human liver microsomes assessed as compound remaining at 1 uM in presence of NADPH at 37 degC after 1 hr by UHPLC-MS method; type: ADME; details: read-out: Stability
Method in brief: (§2)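 Liver microsomes (human or mouse) in PBS pH 7.4, final 1 μM compound, 0.3 mg/mL microsomes, 0.5 mM NADPH, 1% DMSO. Run in duplicate at 37 °C with 250 rpm shaking. Sampled at 0 and 1 h.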

[9] = Stability in mouse liver microsomes assessed as compound remaining at 1 uM in presence of NADPH at 37 degC after 1 hr by UHPLC-MS method; type: ADME; details: read-out: Stability; method in brief: as §2

| SMILES | IC50 [1] [nM] | further results |
| --- | --- | --- |
| COc1ccc(-c2cc(CC(=O)N(C3CCCCC3)C(C)C(=O)NC3CCCC3)no2)cc1OC (stereo not drawn) | 23 | – |
| CC(C(=O)NC1CCCC1)N(C(=O)Cn1nnc(-c2ccc3c(c2)OCO3)n1)C1CCCCC1 (stereo not drawn) | 27 | – |
| O=C(CN(C(=O)Cn1nnc(-c2ccc3c(c2)OCO3)n1)C1CCCCC1)NC1CCCC1 | 26 | – |
| CC(C(=O)NC1CCCC1)N(C(=O)Cn1nnc(-c2cccc(F)c2)n1)C1CCCCC1 (stereo not drawn) | 380 | – |
| CC(C(=O)NC1CCCC1)N(C(=O)Cn1nnc(-c2ccc3c(c2)OCO3)n1)C1CCOCC1 (stereo not drawn) | 840 | – |
| COc1ccc(-c2nc(CC(=O)N(C3CCCCC3)C(C)C(=O)NC3CCCC3)cs2)cc1OC (stereo not drawn) | 6300 | – |
| CC(C(=O)NC1CCCC1)N(C(=O)Cn1nnc(-c2ccc(F)cc2)n1)C1CCCCC1 (stereo not drawn) | 130 | – |
| COc1ccc(-c2nnn(CC(=O)N(C3CCN(C)CC3)C(C)C(=O)NC3CCCC3)n2)cc1OC (stereo not drawn) | > 25000 | – |
| COc1ccc(-c2nnn(CC(=O)N(C3CCCCC3)C(C)C(=O)NC(C)(C)C)n2)cc1OC (stereo not drawn) | 17000 | – |
| COc1ccc(-c2nc(CC(=O)N(C3CCCCC3)C(C)C(=O)NC3CCCC3)co2)cc1OC (stereo not drawn) | 130 | – |
| CC(C(=O)NC1CCCC1)N(C(=O)Cn1nnc(-c2ccc(Cl)cc2)n1)C1CCCCC1 (stereo not drawn) | 170 | – |
| COc1ccc(-c2nnn(CC(=O)N(C3CCCCC3)C(C)C(=O)NC3CCCC3)n2)cc1OC (stereo not drawn) | 55 | Activity (CHO [2]): Non-toxic; solubility kinetic at 24 h, 100 µM [3]: 114 µM (≈ 55.2 µg/mL) |
| COc1ccc(-c2nnn(CC(=O)N(C3CCCC3)C(C)C(=O)NC3CCCC3)n2)cc1OC (stereo not drawn) | 110 | – |
| COc1ccc(-c2nnn(CC(=O)N(C3CC3)C(C)C(=O)NC3CCCC3)n2)cc1OC (stereo not drawn) | 7500 | – |
| COCC(=O)N1CCc2cc(-c3csc(NC(=O)c4cc(OC)cc(OC)c4)n3)ccc21 | – | solubility kinetic at 24 h, 100 µM [3]: 0.57 µM (≈ 0.259 µg/mL) |
| CC(C(=O)NC1CCCC1)N(C(=O)Cn1nnc(-c2ccccc2)n1)C1CCCCC1 (stereo not drawn) | 370 | – |
| Cc1ccc(-c2nnn(CC(=O)N(C3CCCCC3)C(C)C(=O)NC3CCCC3)n2)cc1 (stereo not drawn) | 490 | – |

The next lines start with results.

| IC50 [1] [nM] | SMILES | further results |
| --- | --- | --- |
| 19000 | COc1ccc(-c2nnn(CC(=O)N(C3CCCCC3)C(C)(C)C(=O)NC3CCCC3)n2)cc1OC | – |
| 620 | CC(C(=O)NC1CCCC1)N(C(=O)Cn1nnc(-c2ccccc2F)n1)C1CCCCC1 (stereo not drawn) | – |
| 7100 | COc1ccc(-c2nnn(CC(=O)N(C3CCCCC3)C(C)C(=O)N3CCCCC3)n2)cc1OC (stereo not drawn) | – |
| 230 | CC(C(=O)NC1CCCC1)N(C(=O)Cn1nnc(-c2ccc3c(c2)OC(F)(F)O3)n1)C1CCCCC1 (stereo not drawn) | – |
| 3800 | CC(C(=O)NC1CCCC1)N(C(=O)Cn1nnc(-c2ccccc2Cl)n1)C1CCCCC1 (stereo not drawn) | – |
| 1600 | COc1ccc(-c2nnn(CC(=O)N(CC3CCCCC3)C(C)C(=O)NC3CCCC3)n2)cc1OC (stereo not drawn) | – |
| 180 | CC(C(=O)NC1CCCC1)N(C(=O)Cn1nnc(-c2ccc(Cl)c(Cl)c2)n1)C1CCCCC1 (stereo not drawn) | – |
| 810 | COc1ccc(-c2nnn(CC(=O)N(C3CCCCC3)C(C)C(=O)NC(C)C)n2)cc1OC (stereo not drawn) | – |
| 37000 | CC(C(=O)NC1CCCC1)N(C(=O)Cc1ccccc1)C1CCCCC1 (stereo not drawn) | – |
| 180 | COc1cccc(-c2nnn(CC(=O)N(C3CCCCC3)C(C)C(=O)NC3CCCC3)n2)c1 (stereo not drawn) | – |
| 420 | COc1ccc(-c2nnn(CC(=O)N(C3CCCCC3)C(C)C(=O)NC3CC3)n2)cc1OC (stereo not drawn) | – |
| > 25000 | COc1ccccc1-c1nnn(CC(=O)N(C2CCCCC2)C(C)C(=O)NC2CCCC2)n1 (stereo not drawn) | – |
| 200 | COc1ccc(-c2nnn(CC(=O)N(C3CCCCC3)C(C)C(=O)NC3CCCCC3)n2)cc1OC (stereo not drawn) | – |
| 19000 | COc1ccc(-c2nnn(CC(=O)N(C)C(C)C(=O)NC3CCCC3)n2)cc1OC (stereo not drawn) | – |
| 1600 | COc1ccc(-c2nnn(CC(=O)N(C3CCCCC3)C(C)C(=O)N(C)C3CCCC3)n2)cc1OC (stereo not drawn) | – |
| > 25000 | COc1ccc(-c2nnn(CC(=O)N(C3CCCCC3)C(C(=O)NC3CCCC3)C(C)C)n2)cc1OC (stereo not drawn) | – |
| 17 | C[C@H](C(=O)NC1CCCC1)N(C(=O)Cn1nnc(-c2ccc3c(c2)OCO3)n1)C1CCCCC1 | solubility kinetic at 24 h, 100 µM [3]: 28 µM (≈ 13.1 µg/mL); EC50 [4]: 270 nM; inhibition (CHO [5]): inactive; remaining at 5 h, 5 µM [6]: > 99%; remaining at 5 h, 5 µM [7]: > 99%; remaining at 1 h, 1 µM [8]: < 1%; remaining at 1 h, 1 µM [9]: < 1% |

Reference: ChEMBL document CHEMBL3425510, “Discovery of bisamide-heterocycles as inhibitors of scavenger receptor BI (SR-BI)-mediated lipid uptake” (Bioorg Med Chem Lett, 2015)
